Laboratory results from article PMC7425103 (Drug Design, Development and Therapy, 2020).

Experiments:
Assay type in all cases: cell-based, human
MCF-7 cell line [1] = experiment: Cell cycle analysis by DNA flow cytometry; settings: MCF-7, at IC50
MCF-7 cell line [2] = experiment: Annexin V-FITC/PI staining apoptosis assay; settings: MCF-7, at IC50, 24 hours
Method in brief: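 MCF-7 cells were seeded at 4 x 10^6/well and exposed to the test compound for 24 hours. Cells were washed three times with ice-cold PBS and resuspended in PBS. They were then stained with Annexin V-FITC and PI from a kit for 15 minutes at room temperature in the dark, and analysed by flow cytometry.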

[3] = system: MCF-7 (breast cancer) cell line; experiment: MTT anticancer; settings: ratio of IC50 values vs reference CA-4
Method in brief: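 ATCC MCF-7 cells were grown in DMEM with 10% FBS and penicillin/streptomycin. After trypsin detachment they were seeded at 1000–2000 cells/well and held 34 hours at 37°C in 5% CO2. Test compound was added at 0.1, 1, 10, 25 and 100 μM for 72 hours. Then 5% MTT was added for 2 h at 37°C, formazan was dissolved in isopropanol, and absorbance was read at 570 nm. Viability was expressed as % of control and IC50 derived by curve fitting.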

[4] = system: Hep G2 (hepatocellular liver carcinoma) cell line; experiment: MTT anticancer; settings: ratio of IC50 values vs reference CA-4

Structure (SMILES): COc1cc(/C=C/C(=O)c2ccc(NC(=O)c3ccccc3CN3C(=O)c4ccccc4C3=O)cc2)cc(OC)c1OC [Compound 7j, (E)-2-((1,3-Dioxoisoindolin-2-Yl)Methyl)-N-(4-(3-(3,4,5-Trimethoxyphenyl)Acryloyl)Phenyl)Benzamide]
- apoptosis at preG1 phase, times higher than entinostat (MCF-7 cell line [1]): 1.04 times
- cell accumulation percentage at G2/M phase, fold higher than CA-4 (MCF-7 cell line [1]): 1.05 fold
- percentage of cells at G2/M, folds higher than entinostat (MCF-7 cell line [1]): 1.53 fold
- cell necrosis, fold increase compared to untreated control (MCF-7 cell line [2]): 2.09 fold
- early apoptotic cell population, fold more than untreated control (MCF-7 cell line [2]): 14.36 fold
- late apoptotic cells population, folds increase vs untreated control (MCF-7 cell line [2]): 44.60 fold
- fold anticancer activity relative to CA-4, MCF-7 [3]: 2.57 fold
- fold anticancer activity relative to CA-4, Hep G2 [4]: 4.51 fold
